Results from ChEMBL document CHEMBL1144905, “More lipophilic dialkyldiamine-based diazeniumdiolates: synthesis, characterization, and application in preparing thromboresistant nitric oxide release polymeric coatings” (J Med Chem, 2003).

Key:
[1] = Partition coefficient (logP); type: physicochemical; conditions: octanol/water
Outline: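 Octanol/water partition coefficient calculated with ChemDraw, not measured.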

[2] = Apparent half life period in PBS buffer; type: ADME
Outline: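 Half-life by chemiluminescence at 37 °C. Diazeniumdiolate in 10 mM NaOH (or, if water-insoluble, in THF or NaOH/MeOH), 25–100 µL, injected into 3 mL deoxygenated 100 mM phosphate buffer pH 7.4 with 137 mM NaCl and 2.7 mM KCl. NO released, removed by nitrogen purge, read every 0.25 s to baseline. Half-life = time to release half of total possible NO.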

| Structure (SMILES) | logP [1] | half-life [2] |
| --- | --- | --- |
| CCCCCCNCCCCCCN(CCCCCC)/[N+]([O-])=N/O | 6.26 |  |
| CCCCCNCCCCCCN(CCCCC)/[N+]([O-])=N/O | 5.21 | 4.65 min |
| CCCCNCCCCCCN(CCCC)/[N+]([O-])=N/O | 4.15 | 4.95 min |

More lines, now with the values ahead:

| logP [1] | half-life [2] | Structure (SMILES) |
| --- | --- | --- |
| 0.97 | 1.12 min | CNCCCCCCN(C)/[N+]([O-])=N/O |
| 2.03 | 5.78 min | CCNCCCCCCN(CC)/[N+]([O-])=N/O |
| 3.09 | 5.32 min | CCCNCCCCCCN(CCC)/[N+]([O-])=N/O |
